Measurements as given in ChEMBL document CHEMBL4513216, “Probing the Open Global Health Chemical Diversity Library for Multistage-Active Starting Points for Next-Generation Antimalarials” (ACS Infect Dis, 2020).

Assay: Toxicity liver stage against HepG2, at 10uM
Assay type: cell-based
Parameters: test concentration 10 uM, cell line HepG2-A16-CD81EGFP
Conditions: human, HepG2-A16-CD81EGFP cells; read-out: INHIBITION
In short: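 Uninfected HepG2-A16-CD81EGFP cells, 3 × 10^3 per well, 1536-well, plated on prespotted compound at 10 μM final, parasite-free screening media added to match infected plates; puromycin 10 μM positive, DMSO 0.5% negative; run in parallel with 48 h PbLuc assay at 37 °C, 5% CO2; viability by CellTiter-Glo luminescence, normalized to controls.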

Compared with `Cc1ccc(CN2C[C@H]3CN(C(=O)c4ccno4)CCN3C2=O)cc1`, `CC(C)n1cc(CN2CCCN(C(=O)c3cccnc3O)CC2)cn1` is higher in cytotoxicity at 10 µM: -2.07% for the first, 4.29% for the second.

First: CCNC(=O)c1cc2n(n1)CCCO2
Second: CN1CCCCC1CC(=O)Nc1ccc2ncn(C)c2c1 (stereo not given)
The cytotoxicity at 10 µM of the first is lower: 1.25% for the first, 4.18% for the second.

Compared with `O=C(NCC(O)c1ccoc1)Nc1c(F)cccc1F` (stereo not given), `O=C(Cn1cc(C(=O)O)ccc1=O)Nc1ccc(Cl)cc1F` is lower in cytotoxicity at 10 µM: -5.86% for the first, -6.94% for the second.

Going from `COCCO[C@H]1CCN(Cc2cnn(C)c2)[C@H]1Cc1cccnc1` to `Cc1nc(C)n(CC2CCCN2CC(=O)NCCc2ccccc2)n1` (stereo not given), the cytotoxicity at 10 µM falls from 0.793% to -16.5%.

First: CCc1c(C)nc2n(c1=O)CC(C(=O)Nc1nc3c(s1)CCCC3)CS2 (stereo not given)
Second: Cc1noc(C)c1CS(=O)(=O)CC(=O)N1CCc2sccc2C1
The cytotoxicity at 10 µM of the first is higher: 2.17% for the first, -17% for the second.

Going from `COCCN(Cc1ccoc1)C(=O)c1cccnc1SC` to `COc1ccc(CNC(=O)Nc2cccnc2OC)cc1O`, the cytotoxicity at 10 µM falls from 12.4% to -26.3%.

Going from `O=S(=O)(Nc1ccc(N2CCOCC2)cn1)c1ccc(F)cc1` to `c1cc(CNCc2ccnc(N3CCOCC3)c2)c2c(c1)OCCO2`, the cytotoxicity at 10 µM rises from -6.64% to -4.66%.

Going from `Cc1nc(CNC2(C(=O)OC(C)(C)C)CCCC2)oc1C` to `Cc1csc(C2(NCC(O)COC(C)C)CCCC2)n1` (stereo not given), the cytotoxicity at 10 µM rises from -0.457% to 4.53%.

Compared with `CCc1noc(C)c1C(=O)N1CCN(c2nc(C)cc(OC)n2)CC1`, `Cc1csc(N2CCCN(CCC(=O)NC(N)=O)CC2)n1` is lower in cytotoxicity at 10 µM: -13.8% for the first, -24.2% for the second.

Going from `CC(C)(C)c1cc(NC(=O)CN2CCCC2Cn2cncn2)on1` (stereo not given) to `COCCC(=O)N1CCCC(CCC(=O)NCc2cccc(OC)c2)C1` (stereo not given), the cytotoxicity at 10 µM rises from 5.91% to 23.1%.

Compared with `CC(C)CC(NC(=O)c1ccn(C)c(=O)c1)c1ccccc1` (stereo not given), `CC(C)CS(=O)(=O)N1C[C@@H]2C[C@H](C(=O)NCc3ccccc3)[C@H](C1)O2` is higher in cytotoxicity at 10 µM: -6.76% for the first, 8.24% for the second.

First: Cc1ccc(C)c(CN(C)Cc2nnc3ccccn23)c1
Second: CC(C)N(Cc1ccc(C(F)(F)F)nc1)Cc1cnn(C)c1
The cytotoxicity at 10 µM of the first is lower: -10.5% for the first, 1.36% for the second.

First: CCN(CC)CC(=O)NCCc1csc(N2CCCC2)n1
Second: O=C(CCc1nccs1)N1CCC(N2CCNC2=O)CC1
The cytotoxicity at 10 µM of the first is higher: 8.55% for the first, -9.86% for the second.

Going from `CN(CC1CCCCO1)C(=O)c1ccnc(OC2CCC2)c1` (stereo not given) to `O=C(Nc1cnccn1)[C@@H]1COC[C@H]2CN(C3CCCC3)C[C@H]21`, the cytotoxicity at 10 µM falls from -7.63% to -21.9%.

Going from `CC(C)c1nc(C(=O)N2CCOCC2CC(=O)c2ccco2)c[nH]1` (stereo not given) to `CN(C)Cc1ccc(C2CCCCN2C(=O)c2ncccc2O)cc1` (stereo not given), the cytotoxicity at 10 µM falls from 0.769% to -6.59%.

Going from `Cc1cnc(CNC(=O)[C@@]23CCO[C@@H]2CCN(c2ncccn2)C3)cn1` to `Cn1cc(CN2CCC(F)(F)C3(CCN(c4ncccn4)C3)C2)cn1` (stereo not given), the cytotoxicity at 10 µM rises from -100% to -0.58%.

Going from `COc1ncc(-c2ccc(C(N)=O)cc2)c(OC)n1` to `N#Cc1ccc(OCCN2CCc3cncnc3C2)cc1`, the cytotoxicity at 10 µM falls from -5.9% to -9.96%.

Compared with `CC(C)N1CCC(C(=O)N2CCC(C(O)c3nccn3C)CC2)CC1` (stereo not given), `O=C(c1cc(C2CC2)[nH]n1)N1CCN(Cc2ccc3c(c2)OCO3)CC1` is higher in cytotoxicity at 10 µM: -2.7% for the first, -2.32% for the second.

Compared with `CCOc1cc(Cl)c(CN2CCC3(CCCNC3=O)C2)cc1OC` (stereo not given), `CCC1(CO)CCN(C(=O)c2cc(COc3ccccc3F)[nH]n2)CC1` is lower in cytotoxicity at 10 µM: 10.6% for the first, 4.45% for the second.

Compared with `CCNC(=O)NC(=O)CNC(C)(C)c1ccc2c(c1)OCCO2`, `O=C(NCc1ccc(-n2cncn2)nc1)c1cc(Cl)c2c(c1)OCCO2` is higher in cytotoxicity at 10 µM: -19.7% for the first, -16.5% for the second.

First: COc1c(CNCc2ccnc(N(C)C)c2)c(C(C)C)nn1C
Second: c1ccc(Cn2cc(CNCC3CNc4ccnn4C3)cn2)cc1 (stereo not given)
The cytotoxicity at 10 µM of the first is higher: -6.3% for the first, -11.6% for the second.

Compared with `O=C(c1cccnc1)N1Cc2nccn2CC(COc2cccnc2)C1` (stereo not given), `O=c1[nH]c2cn(-c3ccc(F)cc3)c(=O)n2n1Cc1cccc(Cl)c1` is higher in cytotoxicity at 10 µM: 4.01% for the first, 6.59% for the second.

With `CCS(=O)(=O)N1Cc2ncn(CC3CC3)c2C(COCC2CC2)C1` (stereo not given) the cytotoxicity at 10 µM was 0.822%.
